What was measured:
[1] = target: T1, 5-hydroxytryptamine receptor 1A (Rattus norvegicus, UniProt P19327); test: Binding affinity against native 5-HT1A-receptors from rat hippocampus using radioligand ([3H]8-hydroxy-2-(di-n-propylamino)-tetraline) binding assay; assay type: tissue-based
T1 sequence (P19327 whole entry): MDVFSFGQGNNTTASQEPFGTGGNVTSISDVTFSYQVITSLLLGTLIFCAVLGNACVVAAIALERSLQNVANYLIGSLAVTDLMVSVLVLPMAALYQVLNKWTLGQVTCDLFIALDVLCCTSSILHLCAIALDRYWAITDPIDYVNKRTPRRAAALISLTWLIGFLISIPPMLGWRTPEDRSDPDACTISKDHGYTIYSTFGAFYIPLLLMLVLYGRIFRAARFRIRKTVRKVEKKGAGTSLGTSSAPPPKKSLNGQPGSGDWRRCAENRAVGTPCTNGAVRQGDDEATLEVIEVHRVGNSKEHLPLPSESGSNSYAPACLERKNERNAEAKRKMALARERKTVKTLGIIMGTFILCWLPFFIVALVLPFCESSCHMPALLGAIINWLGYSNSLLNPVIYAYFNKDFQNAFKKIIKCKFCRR

[2] = target: T2, Alpha-1D adrenergic receptor (Homo sapiens, UniProt P25100); test: Compound was tested for binding affinity against human hippocampus Alpha-1D adrenergic receptor using radioligand ([3H]prazosin) binding assay
T2 sequence (P25100 whole entry): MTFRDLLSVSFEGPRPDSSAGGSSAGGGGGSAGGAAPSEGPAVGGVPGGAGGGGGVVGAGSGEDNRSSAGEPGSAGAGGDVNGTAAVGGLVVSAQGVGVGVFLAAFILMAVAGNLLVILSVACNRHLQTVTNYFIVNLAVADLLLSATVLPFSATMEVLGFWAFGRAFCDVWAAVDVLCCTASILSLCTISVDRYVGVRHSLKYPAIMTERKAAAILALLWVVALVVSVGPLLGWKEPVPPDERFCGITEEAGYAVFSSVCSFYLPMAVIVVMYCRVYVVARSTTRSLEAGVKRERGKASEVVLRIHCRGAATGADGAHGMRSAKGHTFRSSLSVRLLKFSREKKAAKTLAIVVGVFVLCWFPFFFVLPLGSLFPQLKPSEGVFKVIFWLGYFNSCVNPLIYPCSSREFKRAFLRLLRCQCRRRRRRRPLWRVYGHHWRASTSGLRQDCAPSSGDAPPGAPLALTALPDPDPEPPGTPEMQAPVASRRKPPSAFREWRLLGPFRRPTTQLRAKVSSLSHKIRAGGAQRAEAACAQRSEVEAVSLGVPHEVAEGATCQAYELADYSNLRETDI
How it was run: (§1)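 Membranes (30 µg protein) came from CHO cells stably transfected with the human α1-adrenoceptor subtype gene. […] Nonspecific binding was defined with 10 µM phentolamine. Filtration on PEI-treated filters followed. Ki came from the fitted IC50 via Cheng-Prusoff.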

[3] = target: T3, Adrenergic receptor alpha-2 (Rattus norvegicus, UniProt P22086+P19328+P22909); test: Binding affinity against native Alpha-2 adrenergic receptor from rat cerebral cortex using radioligand ([3H]rauwolscine) binding assay; assay type: tissue-based
T3 sequence (P22086 whole entry): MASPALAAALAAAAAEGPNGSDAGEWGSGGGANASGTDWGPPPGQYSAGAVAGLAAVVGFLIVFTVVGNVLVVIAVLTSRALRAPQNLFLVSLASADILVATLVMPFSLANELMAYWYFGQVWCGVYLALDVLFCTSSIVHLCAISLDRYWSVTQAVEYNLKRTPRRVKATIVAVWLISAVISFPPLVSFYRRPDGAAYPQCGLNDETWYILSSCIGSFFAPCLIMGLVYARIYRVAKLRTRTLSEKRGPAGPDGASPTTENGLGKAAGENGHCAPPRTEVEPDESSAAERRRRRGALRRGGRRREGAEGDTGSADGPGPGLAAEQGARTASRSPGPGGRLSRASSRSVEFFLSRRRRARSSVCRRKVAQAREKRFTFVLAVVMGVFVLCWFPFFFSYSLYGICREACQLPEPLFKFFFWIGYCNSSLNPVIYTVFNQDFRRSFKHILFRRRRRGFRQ
T3 sequence (P19328 whole entry): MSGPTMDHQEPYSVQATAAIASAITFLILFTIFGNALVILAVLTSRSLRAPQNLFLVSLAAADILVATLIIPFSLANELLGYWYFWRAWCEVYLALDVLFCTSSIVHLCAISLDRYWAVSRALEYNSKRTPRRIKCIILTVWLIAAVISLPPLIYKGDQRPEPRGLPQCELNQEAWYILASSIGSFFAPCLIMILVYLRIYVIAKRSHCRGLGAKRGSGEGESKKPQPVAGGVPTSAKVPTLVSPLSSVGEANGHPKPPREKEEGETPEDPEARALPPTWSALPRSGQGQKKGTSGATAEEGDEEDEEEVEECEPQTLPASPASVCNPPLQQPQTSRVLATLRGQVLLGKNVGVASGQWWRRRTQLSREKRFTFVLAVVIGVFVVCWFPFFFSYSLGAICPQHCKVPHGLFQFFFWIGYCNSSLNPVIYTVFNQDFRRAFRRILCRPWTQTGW
T3 sequence (P22909 whole entry): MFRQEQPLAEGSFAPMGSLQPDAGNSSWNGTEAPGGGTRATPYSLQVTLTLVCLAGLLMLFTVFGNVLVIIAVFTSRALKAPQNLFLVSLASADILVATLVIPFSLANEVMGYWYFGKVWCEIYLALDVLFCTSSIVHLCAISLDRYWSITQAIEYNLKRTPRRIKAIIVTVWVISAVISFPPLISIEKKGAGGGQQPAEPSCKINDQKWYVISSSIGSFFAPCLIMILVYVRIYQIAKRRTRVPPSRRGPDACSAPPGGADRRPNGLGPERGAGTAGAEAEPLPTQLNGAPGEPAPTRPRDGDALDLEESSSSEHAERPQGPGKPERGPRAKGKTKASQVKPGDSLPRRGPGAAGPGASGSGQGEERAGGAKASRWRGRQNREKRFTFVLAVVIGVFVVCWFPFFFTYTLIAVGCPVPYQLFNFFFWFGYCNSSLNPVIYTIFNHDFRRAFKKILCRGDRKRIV

[4] = target: T4, Alpha-1A adrenergic receptor (Homo sapiens, UniProt P35348); test: Compound was tested for binding affinity against human hippocampus Alpha-1A adrenergic receptor using radioligand ([3H]prazosin) binding assay; how it was run: as §1
T4 sequence (P35348 whole entry): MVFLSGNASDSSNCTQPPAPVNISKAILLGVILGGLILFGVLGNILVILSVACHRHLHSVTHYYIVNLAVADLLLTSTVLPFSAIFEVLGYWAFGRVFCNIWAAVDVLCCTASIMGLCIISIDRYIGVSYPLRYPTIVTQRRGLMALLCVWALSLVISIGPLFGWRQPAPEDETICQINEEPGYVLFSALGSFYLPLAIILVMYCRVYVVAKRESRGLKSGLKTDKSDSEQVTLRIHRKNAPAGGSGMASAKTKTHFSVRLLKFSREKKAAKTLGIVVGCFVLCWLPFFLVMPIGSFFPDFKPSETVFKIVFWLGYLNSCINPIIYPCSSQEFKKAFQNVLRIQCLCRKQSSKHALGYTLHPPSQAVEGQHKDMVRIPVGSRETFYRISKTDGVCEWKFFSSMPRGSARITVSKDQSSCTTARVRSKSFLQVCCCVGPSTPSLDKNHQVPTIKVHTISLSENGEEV

[5] = target: T5, Alpha-1B adrenergic receptor (Homo sapiens, UniProt P35368); test: Compound was tested for binding affinity against […] Alpha-1B adrenergic receptor using radioligand ([3H]-prazosin) binding assay; how it was run: as §1
T5 sequence (P35368 whole entry): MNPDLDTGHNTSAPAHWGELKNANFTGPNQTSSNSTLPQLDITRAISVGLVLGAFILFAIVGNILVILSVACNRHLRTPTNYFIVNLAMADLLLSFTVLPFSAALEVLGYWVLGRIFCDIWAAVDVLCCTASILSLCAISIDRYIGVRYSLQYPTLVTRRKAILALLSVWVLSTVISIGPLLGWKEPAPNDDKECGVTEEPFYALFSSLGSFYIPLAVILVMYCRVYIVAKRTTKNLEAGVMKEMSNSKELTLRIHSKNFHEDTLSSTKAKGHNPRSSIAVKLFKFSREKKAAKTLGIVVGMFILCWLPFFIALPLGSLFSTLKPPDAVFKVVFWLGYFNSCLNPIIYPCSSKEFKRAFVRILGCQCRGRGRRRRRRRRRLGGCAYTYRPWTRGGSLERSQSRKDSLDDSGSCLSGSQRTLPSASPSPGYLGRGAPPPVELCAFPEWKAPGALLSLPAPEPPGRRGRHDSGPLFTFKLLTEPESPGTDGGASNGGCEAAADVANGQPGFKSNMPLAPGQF

D(2) dopamine receptor = D(2) dopamine receptor (Rattus norvegicus, UniProt P61169); test: Compound was tested for binding affinity against native Dopamine receptor D2 from rat striatum using radioligand [3H]-spiperone)
How it was run: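 Rat striatal membranes were prepared in Tris-HCl pH 7.4 with 10 µM pargyline, 0.1% ascorbic acid, 120 mM NaCl, 5 mM KCl, 2 mM CaCl2 and 1 mM MgCl2. Filtration and scintillation counting followed. Ki was obtained from the curve-fitted IC50 via Cheng-Prusoff; values are mean pKi ± SE.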

[6] = target: T6, Alpha-1A adrenergic receptor (Bos taurus, UniProt P18130); test: Compound was tested for binding affinity against cloned Alpha-1A adrenergic receptor from bovine brain using radioligand ([3H]prazosin) binding assay
T6 sequence (P18130 whole entry): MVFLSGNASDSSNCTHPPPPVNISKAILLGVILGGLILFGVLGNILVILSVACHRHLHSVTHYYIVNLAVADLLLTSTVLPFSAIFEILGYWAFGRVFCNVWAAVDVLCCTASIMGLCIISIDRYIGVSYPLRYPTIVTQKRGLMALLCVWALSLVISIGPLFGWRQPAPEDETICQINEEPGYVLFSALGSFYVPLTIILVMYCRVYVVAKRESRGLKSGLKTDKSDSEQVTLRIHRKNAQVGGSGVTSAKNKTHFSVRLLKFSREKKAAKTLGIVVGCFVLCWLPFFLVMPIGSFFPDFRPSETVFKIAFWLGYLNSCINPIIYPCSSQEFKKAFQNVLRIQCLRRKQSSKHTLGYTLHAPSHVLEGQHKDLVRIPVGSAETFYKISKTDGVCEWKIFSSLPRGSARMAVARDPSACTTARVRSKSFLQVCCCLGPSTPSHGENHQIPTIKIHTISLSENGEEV

D(2) dopamine receptor, sequence (P61169 whole entry): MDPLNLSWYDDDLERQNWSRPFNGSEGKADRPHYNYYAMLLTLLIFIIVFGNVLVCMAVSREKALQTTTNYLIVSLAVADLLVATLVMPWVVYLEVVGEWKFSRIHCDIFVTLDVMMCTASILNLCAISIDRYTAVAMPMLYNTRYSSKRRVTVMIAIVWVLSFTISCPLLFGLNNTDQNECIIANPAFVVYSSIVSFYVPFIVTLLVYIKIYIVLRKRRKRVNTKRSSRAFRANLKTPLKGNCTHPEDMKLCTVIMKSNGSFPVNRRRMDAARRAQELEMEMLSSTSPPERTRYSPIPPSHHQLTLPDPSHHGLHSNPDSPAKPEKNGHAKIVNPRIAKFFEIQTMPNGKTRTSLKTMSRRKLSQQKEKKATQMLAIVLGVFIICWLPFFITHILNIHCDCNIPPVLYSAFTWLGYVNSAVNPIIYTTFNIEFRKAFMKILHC

Row | SMILES | Ki [1] | Ki [2] | Log Ki [3] | Ki [4] | Ki [5] | Ki (D(2) dopamine receptor) | Ki [6]
1 | COc1cc2nc(N3CCN(C(=O)c4ccco4)[C@@H]4CCCC[C@@H]43)nc(N)c2cc1OC | 12.9 µM | 0.00324 µM | -6.13 | 0.0123 µM | 0.000135 µM | 8.32 µM | –
2 | COc1cc2nc(N3CCN(C(=O)c4ccco4)C4CCCCC43)nc(N)c2cc1OC (racemic) | 6.92 µM | – | -6.17 | – | – | > 10 µM | –
3 | COc1cc2nc(N3CCN(C(=O)c4ccco4)[C@H]4CCCC[C@H]43)nc(N)c2cc1OC [CYCLAZOSIN] | 6.17 µM | – | -5.86 | – | – | > 10 µM | –
4 | COc1cc2nc(N3CCN(C(=O)c4ccco4)CC3)nc(N)c2cc1OC [PRAZOSIN] | 2.34 µM | – | – | – | – | > 10 µM | –
5 | O=C(CCCN1CCC2(CC1)C(=O)NCN2c1ccccc1)c1ccc(F)cc1 [SPIPERONE] | 0.0251 µM | – | – | – | – | – | 0.0135 µM

Reference: ChEMBL document CHEMBL1129400 (J Med Chem, 1996)
